Drawing on ChEMBL document CHEMBL2057127, “Design, synthesis, modeling, biological evaluation and photoaffinity labeling studies of novel series of photoreactive benzamide probes for histone deacetylase 2” (Bioorg Med Chem Lett, 2012), this text covers Activity, inhibition and IC50 for twelve compounds.

Assay [1] deals with T1, Histone deacetylase 2 (Homo sapiens, UniProt Q92769). The assay is described as follows: Binding affinity to His-tagged human HDAC2 assessed as decrease in biotinylation of HDAC2 at 25 uM preincubated for 24 hrs measured after 1 hr by Western blot analysis in presence of five-fold molar excess of Trichostatin A.
T1 sequence (Q92769 whole entry): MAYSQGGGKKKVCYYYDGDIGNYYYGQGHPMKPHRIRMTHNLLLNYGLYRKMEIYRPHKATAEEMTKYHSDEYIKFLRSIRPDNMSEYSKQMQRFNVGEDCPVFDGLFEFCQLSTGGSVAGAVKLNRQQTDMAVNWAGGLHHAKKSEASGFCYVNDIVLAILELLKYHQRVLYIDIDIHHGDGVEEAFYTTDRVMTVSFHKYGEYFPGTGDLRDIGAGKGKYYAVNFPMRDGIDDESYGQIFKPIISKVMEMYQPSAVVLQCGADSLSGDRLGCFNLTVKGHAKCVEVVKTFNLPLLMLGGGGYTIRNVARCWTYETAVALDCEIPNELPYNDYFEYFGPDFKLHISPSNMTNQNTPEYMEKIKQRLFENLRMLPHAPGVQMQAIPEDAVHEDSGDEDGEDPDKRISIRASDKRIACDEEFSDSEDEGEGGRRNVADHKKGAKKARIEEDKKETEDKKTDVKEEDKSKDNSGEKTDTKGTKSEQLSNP
Assay [2] has as its target T2, Histone deacetylase 1 (Homo sapiens, UniProt Q13547). Kind of assay: Inhibition of HDAC1 in human MDA-MB-231 cells assessed as inhibition of H4 deacetylation at 50 uM after 24 hrs by Western blot analysis. The format is cell-based. In a few lines:
(§1)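 MDA-MB-231 cells grown to 90% confluence in DMEM/10% FBS and treated with probes (50 µM final) or DMSO for 24 h at 37 °C, 5% CO2. Cells lysed in RIPA buffer with protease/phosphatase inhibitors, 25 µg total protein run on SDS-PAGE. Western blot with anti-acetyl histone H4, GAPDH as loading control; three independent experiments.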
In general terms: Immunoblotting shows a protein as a band on a membrane.

The target in assay [3] is T1, Histone deacetylase 2. Kind of assay: Inhibition of HDAC2 in human MDA-MB-231 cells assessed as inhibition of H4 deacetylation at 50 uM after 24 hrs by Western blot analysis. The format is cell-based. In a few lines:
as §1

The target in assay [4] is Histone deacetylase 3 (Homo sapiens) (UniProt O15379). The assay is described as follows: Inhibition of human recombinant HDAC3 using Boc-L-Lys (Ac)-AMC as substrate at 10 uM by spectrofluorometric analysis. Particulars: TDE = time-dependent effect.
Chain of Histone deacetylase 3 (Homo sapiens) (O15379 whole entry): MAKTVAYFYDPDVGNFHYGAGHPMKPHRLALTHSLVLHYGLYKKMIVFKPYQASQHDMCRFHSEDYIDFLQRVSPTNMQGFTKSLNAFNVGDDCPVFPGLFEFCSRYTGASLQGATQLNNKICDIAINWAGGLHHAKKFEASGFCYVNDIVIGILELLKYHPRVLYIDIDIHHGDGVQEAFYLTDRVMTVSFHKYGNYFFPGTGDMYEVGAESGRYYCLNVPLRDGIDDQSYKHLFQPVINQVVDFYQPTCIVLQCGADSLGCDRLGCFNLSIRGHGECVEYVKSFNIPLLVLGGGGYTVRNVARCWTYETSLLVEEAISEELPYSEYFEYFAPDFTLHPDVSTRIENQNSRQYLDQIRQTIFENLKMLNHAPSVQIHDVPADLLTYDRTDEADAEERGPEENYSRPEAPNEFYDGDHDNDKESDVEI
Assay [5] deals with T3, Histone deacetylase 8 (Homo sapiens) (UniProt Q9BY41).
T3 sequence (whole entry): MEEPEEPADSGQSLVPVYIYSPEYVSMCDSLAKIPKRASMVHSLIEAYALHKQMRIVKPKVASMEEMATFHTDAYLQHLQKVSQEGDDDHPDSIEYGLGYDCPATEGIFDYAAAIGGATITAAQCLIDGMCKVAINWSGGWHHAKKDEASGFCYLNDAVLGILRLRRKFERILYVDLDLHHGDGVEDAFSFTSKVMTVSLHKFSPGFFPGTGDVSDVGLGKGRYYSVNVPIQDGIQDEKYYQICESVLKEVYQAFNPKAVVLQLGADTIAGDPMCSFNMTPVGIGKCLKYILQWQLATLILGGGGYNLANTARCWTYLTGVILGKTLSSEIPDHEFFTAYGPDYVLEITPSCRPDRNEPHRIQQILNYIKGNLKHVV
Kind of assay: Inhibition of human recombinant HDAC8 using BML-KI-178 as substrate at 10 uM by spectrofluorometric analysis. Particulars: TDE = time-dependent effect.

Assay [6] deals with T2, Histone deacetylase 1. Kind of assay: Inhibition of human recombinant HDAC1 using Boc-L-Lys (Ac)-AMC as substrate preincubated with compound for 5 mins measured after 35 mins by spectrofluorometric analysis.
The target of assay [7] is T2, Histone deacetylase 1. Kind of assay: Inhibition of human recombinant HDAC1 using Boc-L-Lys (Ac)-AMC as substrate preincubated with compound for 3 hrs measured after 35 mins by spectrofluorometric analysis.
Assay [8] deals with T1, Histone deacetylase 2. The assay is described as follows: Inhibition of human recombinant HDAC2 using Boc-L-Lys (Ac)-AMC as substrate preincubated with compound for 5 mins measured after 35 mins by spectrofluorometric analysis.
For assay [9], the target named is T1, Histone deacetylase 2. Kind of assay: Inhibition of human recombinant HDAC2 using Boc-L-Lys (Ac)-AMC as substrate preincubated with compound for 3 hrs measured after 35 mins by spectrofluorometric analysis.
Assay [10] deals with T1, Histone deacetylase 2. The assay is described as follows: Inhibition of human recombinant HDAC2 using Boc-L-Lys (Ac)-AMC as substrate preincubated with compound for 24 hrs measured after 35 mins by spectrofluorometric analysis.

The source made the active and inactive calls. No cut-off for these calls is given here.

T2 sequence (Q13547 whole entry): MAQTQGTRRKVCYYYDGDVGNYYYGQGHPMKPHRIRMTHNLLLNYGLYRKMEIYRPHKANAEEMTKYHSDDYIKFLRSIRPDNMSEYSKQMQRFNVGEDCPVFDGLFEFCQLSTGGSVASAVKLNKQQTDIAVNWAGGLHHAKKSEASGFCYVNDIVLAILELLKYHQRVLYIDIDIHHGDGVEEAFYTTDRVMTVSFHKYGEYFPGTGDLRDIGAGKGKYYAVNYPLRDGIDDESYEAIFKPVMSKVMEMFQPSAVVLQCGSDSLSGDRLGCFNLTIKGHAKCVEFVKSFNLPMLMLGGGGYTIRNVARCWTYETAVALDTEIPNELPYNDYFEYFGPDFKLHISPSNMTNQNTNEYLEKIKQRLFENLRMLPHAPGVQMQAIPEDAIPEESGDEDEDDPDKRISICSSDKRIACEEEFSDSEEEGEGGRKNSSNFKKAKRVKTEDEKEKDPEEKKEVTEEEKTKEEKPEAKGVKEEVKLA

As for `[N-]=[N+]=NCc1cc(COC(=O)NCc2ccc(C(=O)Nc3cc(-c4cccs4)ccc3N)cc2)cc(N=[N+]=[N-])c1`, the outcome at Histone deacetylase 2 [1] was Active. Also, the inhibition entry on Histone deacetylase 1 [2] and at Histone deacetylase 2 [3] was “Active” throughout. Also, the inhibition result in assay [4] and in assay [5] was “tde” in each case.
With `[N-]=[N+]=Nc1ccc(C(=O)Nc2cc(-c3ccccc3)ccc2N)cc1`, the inhibition entry on Histone deacetylase 1 [2] and on Histone deacetylase 2 [3] was “Active” in each case. Also, the inhibition entry in assay [4] and in [5] was “tde” each time.
One may read the IC50 as the concentration that inhibits the measured activity by half. Take `[N-]=[N+]=NCCOc1ccc(C(=O)Nc2cc(-c3ccccc3)ccc2N)cc1N=[N+]=[N-]`: the half-maximal inhibitory concentration (IC50) at Histone deacetylase 1 [6] was 23 µM; on Histone deacetylase 1 [7], 2.7 µM; on Histone deacetylase 2 [8] it was 34 µM; on Histone deacetylase 2 [9] it was 6.5 µM. The outcome at Histone deacetylase 2 [1] was Active. The inhibition result at Histone deacetylase 1 [2] and at Histone deacetylase 2 [3] was “Active” throughout. In addition, the inhibition result in assay [4] and in [5] was “tde” each time.
Turning to `Nc1ccc(-c2ccccc2)cc1NC(=O)c1ccc(CNC(=O)OCc2ccccc2)cc1`, the inhibition entry in assay [4] and in assay [5] was “tde” each time.
For `[N-]=[N+]=NCCOc1ccc(C(=O)Nc2cc(-c3cccs3)ccc2N)cc1N=[N+]=[N-]`, the IC50 turned out to be 18 µM on Histone deacetylase 1 [6], 3.8 µM at Histone deacetylase 1 [7], 17 µM on Histone deacetylase 2 [8] and 6.6 µM at Histone deacetylase 2 [9]. Moreover, the result on Histone deacetylase 2 [1] was Active. Moreover, the inhibition result on Histone deacetylase 1 [2] and on Histone deacetylase 2 [3] was “Active” in each case. Also, the inhibition result in assay [4] and in [5] was “tde” in each case.
Consider `[N-]=[N+]=NCc1cc(N=[N+]=[N-])cc(C(=O)Nc2cc(-c3ccccc3)ccc2N)c1`, for which the outcome on Histone deacetylase 2 [1] was Active. Besides, the inhibition entry at Histone deacetylase 1 [2] and on Histone deacetylase 2 [3] was “Active” each time. In addition, the inhibition result in assay [4] and in assay [5] was “tde” each time.
On to `[N-]=[N+]=NCc1cc(COC(=O)NCc2ccc(C(=O)Nc3cc(-c4ccccc4)ccc3N)cc2)cc(N=[N+]=[N-])c1`, for which the result on Histone deacetylase 2 [1] was Active. Besides, the inhibition entry on Histone deacetylase 1 [2] and on Histone deacetylase 2 [3] was “Active” each time. The inhibition result in assay [4] and in assay [5] was “tde” throughout.
As for `Nc1ccc(-c2ccccc2)cc1NC(=O)c1ccccc1`, the IC50 at Histone deacetylase 1 [6] is 0.41 µM; on Histone deacetylase 1 [7] it was 0.052 µM; on Histone deacetylase 2 [8] it was 1.2 µM; at Histone deacetylase 2 [9], 0.35 µM; on Histone deacetylase 2 [10], 0.14 µM. Moreover, the inhibition result in [4] and in [5] was “tde” in each case.
Take `[N-]=[N+]=Nc1cccc(COC(=O)NCc2ccc(C(=O)Nc3cc(-c4ccccc4)ccc3N)cc2)c1`: the IC50 is 3.8 µM on Histone deacetylase 1 [6]; 0.78 µM at Histone deacetylase 1 [7]; 3.8 µM on Histone deacetylase 2 [8]; 1 µM at Histone deacetylase 2 [9]; 0.32 µM on Histone deacetylase 2 [10]. Also, the inhibition result at Histone deacetylase 1 [2] and at Histone deacetylase 2 [3] was “Active” in each case. Moreover, the inhibition entry in [4] and in assay [5] was “tde” each time.
As for `[N-]=[N+]=NCCC(=O)Nc1ccc(C(=O)Nc2cc(N=[N+]=[N-])ccc2N)cc1`, at Histone deacetylase 2 [1], the outcome was Active. In addition, the inhibition entry in assay [4] and in assay [5] was “tde” throughout.
Turning to `[N-]=[N+]=Nc1ccc(C(=O)Nc2cc(-c3cccs3)ccc2N)cc1`, the inhibition result on Histone deacetylase 1 [2] and on Histone deacetylase 2 [3] was “Active” throughout. For the same compound, the inhibition entry in assay [4] and in assay [5] was “tde” throughout.
Take `[N-]=[N+]=NCc1cc(N=[N+]=[N-])cc(C(=O)Nc2cc(-c3cccs3)ccc2N)c1`: the IC50 was found to be 5.6 µM at Histone deacetylase 1 [6] and 1.4 µM on Histone deacetylase 1 [7]. The outcome at Histone deacetylase 2 [1] was Active. Moreover, the inhibition entry on Histone deacetylase 1 [2] and at Histone deacetylase 2 [3] was “Active” each time. Moreover, the inhibition result in assay [4] and in [5] was “tde” each time.
